From ChEMBL document CHEMBL1158102, “Biologically active triterpenoid saponins from Acanthopanax senticosus” (J Nat Prod, 2006)
Active and inactive are the calls of the source. The calls are words filed in the database; no cut-off is given here.

Each compound was assayed against T1, Pancreatic triacylglycerol lipase (Homo sapiens) (UniProt P16233) (assay: Inhibition of pancreatic lipase assessed as umoles of oleic acic released per millimiter of triolein per hour at 1 mg/mL).
T1 sequence (whole entry): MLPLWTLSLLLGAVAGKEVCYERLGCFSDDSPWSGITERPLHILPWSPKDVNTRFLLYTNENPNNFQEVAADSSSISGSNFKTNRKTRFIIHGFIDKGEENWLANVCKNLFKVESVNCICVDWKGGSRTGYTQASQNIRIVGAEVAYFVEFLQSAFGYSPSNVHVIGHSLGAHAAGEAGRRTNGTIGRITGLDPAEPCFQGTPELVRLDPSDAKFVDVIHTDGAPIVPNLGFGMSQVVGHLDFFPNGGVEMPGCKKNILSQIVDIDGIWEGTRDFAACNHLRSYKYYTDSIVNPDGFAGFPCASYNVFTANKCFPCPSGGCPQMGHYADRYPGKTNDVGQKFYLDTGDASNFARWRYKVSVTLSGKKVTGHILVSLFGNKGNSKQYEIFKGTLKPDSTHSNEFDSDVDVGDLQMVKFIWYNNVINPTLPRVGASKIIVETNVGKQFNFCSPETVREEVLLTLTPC
Summary of the method: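 Lipase activity measured as rate of oleic acid release from triolein. Substrate: sonicated triolein, phosphatidylcholine and taurocholic acid in 0.1 M TES buffer pH 7.0 with 0.1 M NaCl. Incubated with pancreatic lipase (10 units) and sample for 30 min at 37 °C. Free fatty acids extracted, converted to copper salts, reacted with bathocuproine, absorbance read at 480 nm. Means ± SEM of three experiments.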

Row | Activity | inhibition [%] | Compound
1 | inactive |  | C=C1CC[C@]2(C(=O)O[C@@H]3O[C@H](CO[C@@H]4O[C@H](CO)[C@@H](O[C@@H]5O[C@@H](C)[C@H](O)[C@@H](O)[C@H]5O)[C@H](O)[C@H]4O)[C@@H](O)[C@H](O)[C@H]3O)CC[C@]3(C)C(=CC[C@H]4[C@H]3CC[C@H]3C(C)(C)[C@@H](O[C@@H]5OC[C@H](O)[C@H](O)[C@H]5O[C@@H]5O[C@@H](C)[C@H](O)[C@@H](O)[C@H]5O)CC[C@]43C)[C@@H]2C1
2 | inactive |  | C=C1CC[C@]2(C(=O)O[C@@H]3O[C@H](CO[C@@H]4O[C@H](CO)[C@@H](O[C@@H]5O[C@@H](C)[C@H](O)[C@@H](O)[C@H]5O)[C@H](O)[C@H]4O)[C@@H](O)[C@H](O)[C@H]3O)CC[C@]3(C)C(=CC[C@H]4[C@H]3CC[C@H]3C(C)(C)[C@@H](O[C@@H]5OC[C@H](O)[C@H](O)[C@H]5O[C@@H]5O[C@H](CO)[C@@H](O)[C@H](O)[C@H]5O)CC[C@]43C)[C@@H]2C1
3 |  | 46.5 | C=C1CC[C@]2(C(=O)O[C@@H]3O[C@H](CO[C@@H]4O[C@H](CO)[C@@H](O[C@@H]5O[C@@H](C)[C@H](O)[C@@H](O)[C@H]5O)[C@H](O)[C@H]4O)[C@@H](O)[C@H](O)[C@H]3O)CC[C@]3(C)C(=CC[C@H]4[C@H]3CC[C@H]3C(C)(C)[C@@H](O[C@@H]5OC[C@H](O)[C@H](O)[C@H]5O)CC[C@]43C)[C@@H]2C1
4 |  | -80.5 | C=C1CC[C@]2(C(=O)O[C@@H]3O[C@H](CO[C@@H]4O[C@H](COC(C)=O)[C@@H](O[C@@H]5O[C@@H](C)[C@H](O)[C@@H](O)[C@H]5O)[C@H](O)[C@H]4O)[C@@H](O)[C@H](O)[C@H]3O)CC[C@]3(C)C(=CC[C@H]4[C@H]3CC[C@H]3C(C)(C)[C@@H](O[C@@H]5OC[C@H](O)[C@H](O)[C@H]5O[C@@H]5O[C@@H](C)[C@H](O)[C@@H](O)[C@H]5O)CC[C@]43C)[C@@H]2C1
5 | inactive |  | C=C1CC[C@]2(C(=O)O[C@@H]3O[C@H](CO[C@@H]4O[C@H](COC(C)=O)[C@@H](O[C@@H]5O[C@@H](C)[C@H](O)[C@@H](O)[C@H]5O)[C@H](O)[C@H]4O)[C@@H](O)[C@H](O)[C@H]3O)CC[C@]3(C)C(=CC[C@H]4[C@H]3CC[C@H]3C(C)(C)[C@@H](O[C@@H]5OC[C@H](O)[C@H](O)[C@H]5O[C@@H]5O[C@H](CO)[C@@H](O)[C@H](O)[C@H]5O)CC[C@]43C)[C@@H]2C1

Second part, the compound before the results:

Row | Compound | Activity | inhibition [%]
6 | CC(=O)OC[C@H]1O[C@@H](OC[C@H]2O[C@@H](OC(=O)[C@]34CCC(C)(C)C[C@H]3C3=CC[C@H]5[C@@H](CC[C@H]6C(C)(C)[C@@H](O[C@@H]7OC[C@H](O)[C@H](O)[C@H]7O[C@@H]7O[C@@H](C)[C@H](O)[C@@H](O)[C@H]7O)CC[C@]56C)[C@]3(C)CC4)[C@H](O)[C@@H](O)[C@@H]2O)[C@H](O)[C@@H](O)[C@@H]1O[C@@H]1O[C@@H](C)[C@H](O)[C@@H](O)[C@H]1O | inactive | 
7 | C[C@@H]1O[C@@H](O[C@H]2[C@H](O[C@H]3CC[C@]4(C)[C@H]5CC=C6[C@@H]7CC(C)(C)CC[C@]7(C(=O)O[C@@H]7O[C@H](CO[C@@H]8O[C@H](CO)[C@@H](O[C@@H]9O[C@@H](C)[C@H](O)[C@@H](O)[C@H]9O)[C@H](O)[C@H]8O)[C@@H](O)[C@H](O)[C@H]7O)[C@H](O)C[C@@]6(C)[C@@H]5CC[C@H]4C3(C)C)OC[C@H](O)[C@@H]2O)[C@H](O)[C@H](O)[C@H]1O |  | 38.3
8 | C[C@@H]1O[C@@H](O[C@H]2[C@H](O)[C@@H](O)[C@H](OC[C@H]3O[C@@H](OC(=O)[C@]45CCC(C)(C)C[C@H]4C4=CC[C@@H]6[C@@]7(C)CC[C@H](O[C@@H]8OC[C@H](O)[C@H](O)[C@H]8O)C(C)(C)[C@@H]7CC[C@@]6(C)[C@]4(C)CC5)[C@H](O)[C@@H](O)[C@@H]3O)O[C@@H]2CO)[C@H](O)[C@H](O)[C@H]1O | inactive | 
9 | C[C@@H]1O[C@@H](O[C@H]2[C@H](O[C@H]3CC[C@]4(C)[C@H]5CC=C6[C@@H]7C[C@](C)(C(=O)O)CC[C@]7(C(=O)O)CC[C@@]6(C)[C@@H]5CC[C@H]4C3(C)C)OC[C@H](O)[C@@H]2O)[C@H](O)[C@H](O)[C@H]1O |  | 44.9
10 | C=C1CC[C@]2(C(=O)O[C@@H]3O[C@H](CO[C@@H]4O[C@H](COC(C)=O)[C@@H](O[C@@H]5O[C@@H](C)[C@H](O)[C@@H](O)[C@H]5O)[C@H](O)[C@H]4O)[C@@H](O)[C@H](O)[C@H]3O)CC[C@]3(C)C(=CC[C@H]4[C@H]3CC[C@H]3C(C)(C)[C@@H](O[C@@H]5OC[C@H](O)[C@H](O)[C@H]5O)CC[C@]43C)[C@@H]2C1 |  | -46.7
11 | CC(=O)OC[C@H]1O[C@@H](OC[C@H]2O[C@@H](OC(=O)[C@]34CCC(C)(C)C[C@H]3C3=CC[C@H]5[C@@H](CC[C@H]6C(C)(C)[C@@H](O[C@@H]7OC[C@H](O)[C@H](O)[C@H]7O[C@@H]7O[C@H](CO)[C@@H](O)[C@H](O)[C@H]7O)CC[C@]56C)[C@]3(C)CC4)[C@H](O)[C@@H](O)[C@@H]2O)[C@H](O)[C@@H](O)[C@@H]1O[C@@H]1O[C@@H](C)[C@H](O)[C@@H](O)[C@H]1O | inactive | 
12 | C[C@@H]1O[C@@H](O[C@H]2[C@H](O[C@H]3CC[C@]4(C)[C@H]5CC=C6[C@@H]7C[C@](C)(CO)CC[C@]7(C(=O)O)CC[C@@]6(C)[C@@H]5CC[C@H]4C3(C)C)OC[C@H](O)[C@@H]2O)[C@H](O)[C@H](O)[C@H]1O |  | 33
13 | C[C@@H]1O[C@@H](O[C@H]2[C@H](O[C@H]3CC[C@]4(C)[C@H]5CC=C6[C@@H]7CC(C)(C)CC[C@]7(C(=O)O[C@@H]7O[C@H](CO[C@@H]8O[C@H](CO)[C@@H](O[C@@H]9O[C@@H](C)[C@H](O)[C@@H](O)[C@H]9O)[C@H](O)[C@H]8O)[C@@H](O)[C@H](O)[C@H]7O)CC[C@@]6(C)[C@]5(C)CC[C@H]4C3(C)C)OC[C@H](O)[C@@H]2O)[C@H](O)[C@H](O)[C@H]1O | inactive | 
14 | C=C(C)[C@@H]1CC[C@]2(C(=O)O[C@@H]3O[C@H](CO[C@@H]4O[C@H](CO)[C@@H](O[C@@H]5O[C@@H](C)[C@H](O)[C@@H](O)[C@H]5O)[C@H](O)[C@H]4O)[C@@H](O)[C@H](O)[C@H]3O)CC[C@]3(C)[C@H](CC[C@@H]4[C@@](C)(CCC(=O)O)[C@H](C(=C)C)CC[C@]43C)[C@@H]12 |  | 44.6
15 | C=C(C)[C@@H]1CC[C@]2(C(=O)O[C@@H]3O[C@H](CO[C@@H]4O[C@H](CO)[C@@H](O[C@@H]5O[C@@H](C)[C@H](O)[C@@H](O)[C@H]5O)[C@H](O)[C@H]4O)[C@@H](O)[C@H](O)[C@H]3O)CC[C@]3(C)[C@H](C[C@H]4OC(=O)C[C@@H](O)[C@]5(C)[C@@H]4[C@@]3(C)CC[C@H]5C(=C)C)[C@@H]12 |  | 56.1
